Data: ChEMBL document CHEMBL3580548, “Ervatamines A-I, Anti-inflammatory Monoterpenoid Indole Alkaloids with Diverse Skeletons from Ervatamia hainanensis” (J Nat Prod, 2015)
pIC50: −log10 of the molar value. Activity calls are given as the source filed them. The rule behind the calls is not given here.

Tested on: RAW264.7
Assay: Anti-inflammatory activity in mouse RAW264.7 cells assessed as LPS-stimulated inhibition of nitric oxide production incubated simultaneously with LPS for 24 hrs by Griess reagent based assay
Assay type: functional, cell-based
Conditions: not given
In short: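 RAW264.7 cells grown in RPMI 1640 with 10% heat-inactivated FBS, penicillin 100 U/mL and streptomycin 100 μg/mL; 1 × 10^5 cells/well allowed to adhere 2 h at 37 °C, 5% CO2. Cells exposed to 1 μg/mL LPS for 24 h with or without compounds across a concentration range. Indomethacin as positive control. Nitrite in supernatant measured by Griess reagent. Run in triplicate; IC50 reported.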
With `CC[C@H]1C[C@@H]2C[C@@]3(C(=O)OC)c4[nH]c5ccccc5c4CCN(C2CC(C)=O)[C@@H]13` (some centres not stated) the inhibition was “Active”.
With `COC(=O)[C@@]12C[C@H]3C[C@H]([C@H](C)O)[C@@H]1N(Cc1c2n(C=O)c2ccccc12)C3` the inhibition was “inactive”.
For `C/C=C1/C[N@+]2(C)CCc3c([nH]c4ccccc34)C(CO)(C(=O)[O-])[C@H]1CC2` (some centres not stated), the inhibition was “inactive”.
With `COC(=O)[C@]12C[C@@H]3CN(CCc4c1[nH]c1ccccc41)[C@H]2[C@@H]([C@H](C)O)C3O` (some centres not stated) the inhibition was “Active”.
With `COC(=O)[C@@]12C[C@@H]3C[C@@H](C(C)O)[C@@H]1N(CC[C@]21Nc2ccccc2C1=O)C3` (some centres not stated) the inhibition was “inactive”.
With `C[N@@+]12CCc3c([nH]c4ccccc34)[C@](CO)(C(=O)[O-])[C@@H](CC1)/C(=C\CO)C2` the inhibition was “inactive”.
In the case of `C/C=C1/C[N@+]2(C)CCc3c([nH]c4ccccc34)[C@H](C(=O)[O-])[C@H]1CC2`, the inhibition was “inactive”.
In the case of `COC(=O)[C@@]12C[C@H]3C[C@H]([C@H](C)O)[C@@H]1N(CCc1c2[nH]c2ccccc12)C3CC(C)=O` (some centres not stated), the inhibition was “Active”.
For `CC[C@H]1C[C@@H]2C[C@@]3(C(=O)OC)c4[nH]c5ccccc5c4CCN(C2CO)[C@@H]13` (some centres not stated), the inhibition was “Active”.
With `C/C=C1/C[N@+]2(C)CCc3c([nH]c4ccccc34)[C@@H](C(=O)[O-])[C@H]1CC2` the inhibition was “inactive”.
With `COC(=O)[C@@]12C[C@H]3C[C@H](C(C)=O)[C@@H]1N(CCc1c2[nH]c2ccccc12)C3` the inhibition was “Active”.
With `C[C@H](O)[C@@H]1C[C@H]2C[C@H]3c4[nH]c5ccccc5c4CCN(C2)[C@@H]13` the inhibition was “Active”.

Same assay, conditions: RAW264.7, 24 h
`CC[C@@]1(O)CC2[C@H]3C(C(=O)OC)=C4Nc5ccccc5C45CCN([C@H]25)[C@H]31` (some centres not stated) showed a pIC50 of 4.38.
Compound `CC[C@H]1C[C@@H]2CN3CCc4c([nH]c5ccccc45)[C@](C(=O)OC)(C2)[C@H]13` [CORONARIDINE] has a pIC50 of 4.59.
With `COc1ccc2c(c1)c(CC(=O)O)c(C)n2C(=O)c1ccc(Cl)cc1` [INDOMETHACIN] the pIC50 was 4.37.

Tested on: not listed separately
Assay: Cytotoxicity against human 786-O cells by MTT assay
Assay type: functional, cell-based
Conditions: 786-0
For `COC(=O)[C@@]12C[C@H]3C[C@H](C(C)=O)[C@@H]1N(CCc1c2[nH]c2ccccc12)C3`, the pIC50 was 4.56.

Tested on: HL-60
Assay: Cytotoxicity against human HL60 cells by MTT assay
Assay type: functional, cell-based
Conditions: not given
In the case of `COC(=O)[C@@]12C[C@H]3C[C@H](C(C)=O)[C@@H]1N(CCc1c2[nH]c2ccccc12)C3`, the pIC50 was 4.31.
